According to ChEMBL document CHEMBL4431316, “New 6-Aminoquinoxaline Derivatives with Neuroprotective Effect on Dopaminergic Neurons in Cellular and Animal Parkinson Disease Models” (J Med Chem, 2016):
Active and inactive are the calls of the source. The rule behind the calls is not given here.

What was measured:
Rattus norvegicus [1] = organism: Rattus norvegicus; test: (§1) Neuroprotective activity in Sprague-Dawley rat DA neuron death PD model assessed as survival of Th immunopositive cells at 50 uM after 10 days by immunofluorescence assay; format: functional
Summary of the method: (§2)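 Midbrain cultures in which DA neurons die spontaneously and selectively through a mechanism involving immature astrocytes and calcium dyshomeostasis. Compounds were present for 10 days in vitro, screened at 50 µM (100 µM for one analog) and retested at 10 µM. dbcAMP 1 mM served as reference. Surviving TH+ neurons were counted and expressed as % of corresponding untreated control cultures.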

Rattus norvegicus [2] = organism: Rattus norvegicus; test: (§3) Neuroprotective activity in Sprague-Dawley rat DA neuron death PD model assessed as survival of Th immunopositive cells at 10 uM after 10 days by immunofluorescence assay relative to control; format: functional; summary of the method: as §2
Rattus norvegicus [3] = organism: Rattus norvegicus; test: Antioxidant activity in Sprague-Dawley rat DA neuron assessed as reduction in ferrous iron-mediated neuron death at 10 uM; format: functional
Summary of the method: (§4)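 Midbrain cultures with DA cell death driven by a Fenton-type reaction, ferrous iron reacting with molecular oxygen in the medium (chronic oxidative stress). Test compound 1-10 µM; desferrioxamine 10 µM as positive control. Readout is DA neuron (TH+) survival. P < 0.05 vs control cultures.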

Astrocyte [4] = test: Neuroprotective activity in Sprague-Dawley rat astrocytes assessed as [methyl-3H]thymidine incorporation at 10 to 50 uM after 8 days by liquid scintillation counting assay relative to control; format: functional
Summary of the method: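 Glial proliferation in midbrain cultures measured as [methyl-3H]-thymidine incorporation at 8 DIV, with test compound 10-50 µM. DbcAMP 1 mM as positive control. Expressed as % of control.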

[5] = as §3; format: functional; settings: 240 h, read-out: Survival; summary of the method: as §2
[6] = as §1; format: functional; settings: 240 h, read-out: Survival; summary of the method: as §2
Astrocyte [7] = test: Neuroprotective activity in Sprague-Dawley rat astrocytes assessed as effect on vimentin positive cell density and morphology at 50 uM by fluorescence microscopic method; format: functional, cell-based
Summary of the method: (§5)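 Midbrain cultures labelled for vimentin, a glial marker. Density and morphology of glial cells scored semi-quantitatively by fluorescence microscopy. Compounds tested at 10 and 50 µM, one at 100 µM; dbcAMP as reference.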

Astrocyte [8] = test: Neuroprotective activity in Sprague-Dawley rat astrocytes assessed as effect on vimentin positive cell density and morphology at 10 uM by fluorescence microscopic method; format: functional, cell-based; summary of the method: as §5
Rattus norvegicus [9] = organism: Rattus norvegicus; test: Antioxidant activity in Sprague-Dawley rat DA neuron assessed as reduction in ferrous iron-mediated neuron death at 5 uM; format: functional; summary of the method: as §4
Astrocyte [10] = test: Neuroprotective activity in Sprague-Dawley rat astrocytes assessed as effect on vimentin positive cell density and morphology at 100 uM by fluorescence microscopic method; format: functional, cell-based; summary of the method: as §5
[11] = Neuroprotective activity in Sprague-Dawley rat DA neuron death PD model assessed as survival of Th immunopositive cells at 100 uM after 10 days by immunofluorescence assay relative to control; format: functional; settings: 240 h, read-out: Survival; summary of the method: as §2
Astrocyte [12] = test: Neuroprotective activity in Sprague-Dawley rat astrocytes assessed as effect on vimentin positive cell density and morphology at 1 mM by fluorescence microscopic method; format: functional, cell-based; summary of the method: as §5
[13] = Neuroprotective activity in Sprague-Dawley rat DA neuron death PD model assessed as survival of Th immunopositive cells at 1 mM after 10 days by immunofluorescence assay relative to control; format: functional; settings: 240 h, read-out: Survival; summary of the method: as §2
Rattus norvegicus [14] = organism: Rattus norvegicus; test: Neuroprotective activity in Sprague-Dawley rat DA neuron death PD model assessed as increase in [2,5,6-3H]DA uptake at 1 mM after 10 days by liquid scintillation counting spectrometric analysis; format: functional
Summary of the method: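 Midbrain cultures in which DA neurons die spontaneously and selectively. Treated with test compound (10-50 µM) or dbcAMP (1 mM, reference) up to 10 DIV. Tritium-labeled DA uptake quantified as a marker of DA cell function and differentiation. Uptake rate per TH+ neuron also derived. *P < 0.05 vs control.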

SMILES	Activity (Rattus norvegicus [1])	other results
Nc1ccc2ncc(-c3ccc4ccccc4c3)nc2c1	Active	
COc1ccc(-c2nc3cc(N)ccc3nc2C)cc1	inactive	
COc1ccc(C#Cc2cnc3ccc(N)cc3n2)cc1	inactive	
Nc1ccc2ncc(-c3cnc4ccccc4c3)nc2c1	Active	
Cc1nc2ccc(N)cc2nc1C	inactive	
Nc1ccc2ncc(-c3cccc(O)c3)nc2c1	Active	Activity (Rattus norvegicus [2]): inactive
CC(=O)N(O)CCCCCNC(=O)CCC(=O)N(O)CCCCCNC(=O)CCC(=O)N(O)CCCCCN		Activity (Rattus norvegicus [3]): Active
Cc1nc2ccc(N)cc2nc1-c1ccc(Cl)cc1	inactive	
Cc1nc2ccc(N)cc2nc1-c1ccc2ccccc2c1	inactive	
C#CCNc1ccc2nc(C)c(-c3ccc(F)cc3)nc2c1	Active	
C#CCNc1ccc2nc(C)c(-c3ccc(Cl)c(Cl)c3)nc2c1	inactive	Activity (Astrocyte [4]): inactive
C#CCNc1ccc2nc(C)c(-c3ccc(C)cc3)nc2c1	inactive	Activity (Astrocyte [4]): inactive
Cc1nc2ccc(N)cc2nc1-c1ccc(-c2ccccc2)cc1	inactive	
C#CCNc1ccc2nc(C)c(-c3ccccc3)nc2c1Br	Active	
Cc1nc2ccc(N)c(Cl)c2nc1-c1ccccc1	Active	
C#CCNc1ccc2nc(C)c(-c3ccccc3)nc2c1	Active	
Nc1ccc2nc(-c3ccccc3)cnc2c1		viability at 10 µM [5]: 134%; viability at 50 µM [6]: 187%; Activity (Astrocyte [7]): inactive; Activity (Astrocyte [8]): inactive
COc1ccc(-c2nc3cc(N)ccc3nc2-c2ccccc2)cc1	inactive	
Nc1ccc2ncc(-c3cccc4ccccc34)nc2c1	Active	
C#CCNc1ccc2ncc(-c3ccccc3)nc2c1	Active	viability at 10 µM [5]: 212%; Activity (Astrocyte [7]): Active; Activity (Astrocyte [8]): inactive

SMILES	Activity (Rattus norvegicus [1])	other results
Cc1nc2ccc(N)cc2nc1-c1ccccc1		Activity (Rattus norvegicus [9]): Active; Activity (Astrocyte [10]): Active; viability at 100 µM [11]: 199%; Activity (Astrocyte [8]): inactive
C#CCNc1ccc2ncc(-c3ccc(F)cc3)nc2c1	Active	Activity (Astrocyte [7]): Active; Activity (Astrocyte [8]): inactive
C#CCNc1ccc2nc(C)c(-c3ccc(Cl)cc3)nc2c1	inactive	Activity (Astrocyte [4]): inactive
Cc1nc2ccc(N)cc2nc1-c1ccc(F)cc1	Active	
Nc1ccc2ncc(-c3ccc(F)cc3)nc2c1	Active	viability at 10 µM [5]: 144%; Activity (Astrocyte [7]): inactive; Activity (Astrocyte [8]): inactive
COc1ccc(-c2nc3cc(N)ccc3nc2C)cc1OC	inactive	
C#CC(C)(C)Nc1ccc2nc(C)c(-c3ccccc3)nc2c1	inactive	Activity (Astrocyte [4]): inactive
Cc1nc2ccc(N)c(Br)c2nc1-c1ccccc1	Active	Activity (Rattus norvegicus [2]): inactive
Cc1nc2cc(Br)c(N)c(Cl)c2nc1-c1ccccc1	inactive	
Nc1ccc2ncc(Cl)nc2c1	Active	
C#CCNc1ccc2nc(C)c(-c3ccc4ccccc4c3)nc2c1	inactive	Activity (Astrocyte [4]): inactive
Cc1nc2ccc(N)cc2nc1-c1ccc(Cl)c(Cl)c1	Active	
COc1cc(-c2cnc3ccc(N)cc3n2)cc(OC)c1OC	Active	Activity (Rattus norvegicus [2]): inactive
C#CCNc1ccc2nc(C)c(-c3cc(OC)c(OC)c(OC)c3)nc2c1		Activity (Astrocyte [4]): inactive
CCCC(=O)Nc1ncnc2c1ncn2[C@@H]1O[C@@H]2COP(=O)(O)O[C@H]2[C@H]1OC(=O)CCC [BUCLADESINE]		Activity (Astrocyte [12]): Active; viability at 1000 µM [13]: 225%; Activity (Rattus norvegicus [14]): Active
C#Cc1cnc2ccc(N)cc2n1	inactive	
Cc1ccc(-c2nc3cc(N)ccc3nc2C)cc1	inactive	
Nc1ccc2ncc(-c3cccnc3)nc2c1	Active	
C#CCNc1ccc2nc(C)c(-c3ccc(OC)cc3)nc2c1		Activity (Astrocyte [4]): inactive
